Source: PubChem
TAAR1 antagonist: human TAAR1 antagonists, primary screen, Fluo-8 calcium fluorescence, CHO RD-HGA16 cells; antagonist; inhibition, % at 3 µM; 360,000 compounds, 1.5% hits; AID 624466, 2012;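 active = inhibition above a per-plate cutoff, the mean inhibition of test compounds on that plate plus 3 SD, cut at about 49% in these data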;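 note: 0% = DMSO plus EC80 beta-PEA response and 100% = DMSO alone without agonist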
Target sequence (Q96RJ0 whole entry, looked up): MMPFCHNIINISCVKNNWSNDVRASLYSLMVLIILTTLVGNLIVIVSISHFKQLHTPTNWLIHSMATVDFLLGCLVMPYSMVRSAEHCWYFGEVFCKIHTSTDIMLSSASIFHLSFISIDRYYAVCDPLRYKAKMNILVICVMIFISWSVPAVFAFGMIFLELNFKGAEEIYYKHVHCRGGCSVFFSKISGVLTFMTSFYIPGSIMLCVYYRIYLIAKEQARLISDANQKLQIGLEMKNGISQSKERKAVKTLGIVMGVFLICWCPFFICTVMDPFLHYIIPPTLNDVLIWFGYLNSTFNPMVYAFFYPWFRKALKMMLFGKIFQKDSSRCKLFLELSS
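Material: CHO RD-HGA16 cells bearing hTAAR1; compound dosing: one-point dosing, 3 µM nominal final; schedule: dye loading 75 min at 37 °C, then 30 min room temperature; measured by: calcium fluorescence with Fluo-8; control set: vehicle and agonist controls; replication: n of 1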
OX1R antag-1: OX1R (HCRTR1) antagonists, primary screen, fluorescence, CHO/OX1R cells, Fluo-8 calcium, orexin A; Orexin/Hypocretin receptor type 1 (Homo sapiens), O43613; Fluo-8 calcium fluorescence; inhibition, % at 5 µM; 330,000 compounds, 0.43% hits; AID 434989, 2010;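 active = inhibition above its plate's threshold, mean inhibition of all tested compounds on the plate plus 3 SD, cut at about 37% in these data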;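 note: 0% = orexin A challenge wells and 100% = SB-334867-A antagonist wells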
OX1R antag-2: antagonists of human orexin 1 receptor (OX1R); OX1R-expressing cells, FRET antagonist read-out; inhibition, % at 6.6 µM; 330,000 compounds, 1.8% hits; AID 485270, 2010; in the data active = inhibition mostly above about 38%, no sharp cut-off; inactive = mostly below about 40%;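 note: 0% = agonist challenge alone and 100% = reference antagonist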
CHO parental Ca: ATP-evoked calcium signal inhibitors, parental CHO, primary screen, counter-screen for OX1R antagonist project, cell-based, fluorescence, Fluo-8 calcium dye; parental CHO-K1, ATP-induced calcium, Fluo-8 fluorescence; inhibition, % at 5.6 µM; 330,000 compounds, 0.63% hits;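 active = inhibition above that plate's mean sample inhibition plus 3 SD, cut at about 26% in these data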;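 note: 0% = ATP-challenged DMSO wells and 100% = DMSO wells without ATP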
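Test system: untransfected parental CHO cell line; also added: ATP stimulus; dosing: 5.6 µM, single dose; signal: calcium-sensitive Fluo-8 fluorescence; measure: percent inhibition of ATP-evoked calcium rise, normalized to controls; benchmarks: low control ATP plus DMSO, high control DMSO only; replication: one well per compound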
TAAR1 agonist: human TAAR1 agonists, primary screen, Fluo-8 calcium fluorescence, CHO RD-HGA16 cells. Trace amine-associated receptor 1 (Homo sapiens), Q96RJ0. vehicle wells 0%, saturating PEA agonist 100%. activation, % at 3 µM. 360,000 compounds, 0.99% hits. AID 624467, 2012;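 active = activation above the mean activation of all test compounds in the run plus 3 SD, cut at about 38% in these data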
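test system = CHO RD-HGA16 cells carrying human TAAR1 plus Gα16 | schedule = 17-24 h seeding, 75 min 37 °C dye, 30 min RT | compound dosing = 3 µM single concentration | control set = DMSO and PEA EC100 | replicates = n 1 | signal = Fluo-8 fluorescence, 5 s baseline then 140 s kinetic read | measure = percent activation vs PEA EC100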
GPR7 antagonist: GPR7 receptor antagonists, primary screen, cell-based, fluorescence, single concentration | AID 1861, 2009 | GPR7-expressing cells, fluorescence antagonist assay | 290,000 compounds, 1.1% hits | inhibition, % at 4.4 µM | Neuropeptides B/W receptor type 1 (Homo sapiens), P48145; in the data active = inhibition above about 16%, passing the limit was not always enough;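 note: cells stimulated with the agonist NPW; 0% = agonist with vehicle and 100% = vehicle without agonist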
Target sequence (P48145 whole entry, looked up): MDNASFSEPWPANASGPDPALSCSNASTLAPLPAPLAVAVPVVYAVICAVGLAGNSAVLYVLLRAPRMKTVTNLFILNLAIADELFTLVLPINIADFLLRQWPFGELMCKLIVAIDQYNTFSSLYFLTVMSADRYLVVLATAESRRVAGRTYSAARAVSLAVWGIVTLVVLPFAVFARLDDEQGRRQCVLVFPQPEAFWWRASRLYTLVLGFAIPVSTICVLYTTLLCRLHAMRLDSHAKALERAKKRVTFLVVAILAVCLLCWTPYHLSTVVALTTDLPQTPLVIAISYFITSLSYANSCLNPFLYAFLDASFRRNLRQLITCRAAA
* hit, by the source's call; x = no result shown. In the library only some 4.5% were active in any assay of this set; here they are far more common.

SMILES	TAAR1 antagonist	OX1R antag-1	OX1R antag-2	CHO parental Ca	TAAR1 agonist	GPR7 antagonist
Cc1ccc(O)c(-c2cc(-c3ccccc3[N+](=O)[O-])[nH]n2)c1	56.9*	-8.5	18.5	-3.7	8.8	16.9
O=C1C(Cl)=C(NCCCN2CCOCC2)C(=O)c2ccccc21	-3.8	x	x	x	1.8	x
Cc1cc(-c2ccco2)c(C#N)c2nc3ccccc3n12	7.4	-14.9	100.2*	-6.5	3.8	-1.5
CC(C)OP(=O)(Nc1cccc2ccccc12)OC(C)C	-16.7	-13.7	7.7	-11.8	7.0	-8.3
Cn1nc(C(F)(F)F)c(-c2ccc(F)cc2)c1NC(=O)c1ccco1	-23.6	-12.9	3.1	-5.7	-0.4	-3.3
S=C(NCc1ccccc1)NCc1cccc(Cl)c1	-9.5	x	x	x	1.6	-9.9
O=[N+]([O-])c1cccc(N=NN(CCO)c2cccc([N+](=O)[O-])c2)c1	51.3*	-8.0	57.0	10.3	8.1	5.2
COc1ccccc1-c1cn(CC[C@H]2CC[C@@H](NS(=O)(=O)c3ccccc3C)[C@@H](CO)O2)nn1	-15.5	x	x	x	4.1	x
O=C(NCc1ccccc1)c1cc(C2CCCCN2C(=O)c2cccs2)on1 (centres undefined)	-2.8	x	x	x	-1.3	x
CCCCNCCCOc1ccc(C)cc1Br	0.1	-17.1	8.1	-12.3	28.8	-0.1
CCN(CC(=O)Nc1cc(Cl)ccc1C)C(=O)C1CCCCC1	-0.6	-18.8	23.1	6.1	-0.3	6.7
COc1ccc(-c2cc(C(=O)OCC(=O)N(C)C)c3ccccc3n2)cc1	19.9	-29.9	42.7	-9.4	9.1	17.8*
O=C1c2ccccc2C(c2nc3ccccc3[nH]2)N1c1ccccn1 (centres undefined)	-1.9	x	x	x	2.3	x
Cc1cc(NC(=O)CSc2nc(C(C)(C)C)nc3ccccc23)no1	14.3	-24.2	23.6	-20.4	-0.5	-4.6
C(=N\NC1=Nc2cccc3cccc1c23)/c1cccnc1	25.3	10.6	72.4*	-10.3	7.2	-2.7
COC(=O)c1sc(NC(=O)c2cc(-c3ccccc3)nc3ccccc23)c(C#N)c1C	34.9	13.8	71.7*	-8.3	10.7	-1.1
O=C(CS(=O)(=O)c1ccc(Cl)cc1)N1CCN(c2ccccc2)CC1	5.9	x	x	x	1.2	x
O=C(COC(=O)/C=C/c1ccccc1)NNC(=O)c1ccc([N+](=O)[O-])cc1	-22.6	-18.2	31.6	-11.4	-1.3	x
CCOCCCNC(=O)C1CCC(CNS(=O)(=O)c2cccc3nsnc23)CC1 (centres undefined)	7.0	-11.7	52.9*	-7.2	6.8	-7.1
CCOC(=O)N1CCN(Cc2ccc(OCC(O)CN3CCCCC3)cc2)CC1 (centres undefined)	-16.4	-15.6	2.4	-4.9	0.2	-13.9
Cc1ccc(-c2cc(C(=O)NNC(=O)c3csc(N4CCOCC4)n3)c3ccccc3n2)cc1	42.7	-20.3	8.5	-14.0	14.5	x
Cc1ccc(OCCSc2nc3ccccc3n2CC(=O)O)cc1C	2.2	-4.2	43.1*	-11.8	0.0	-6.3
O=C(NCc1cccnc1)/C(=C/c1ccc(-c2ccc(Cl)cc2)o1)S(=O)(=O)c1ccccc1	13.4	-16.0	31.5	-4.4	7.7	26.9*
COc1ccc(OCC(=O)Nc2cc(S(=O)(=O)N3CCCC3)ccc2Cl)cc1	61.4*	x	x	x	39.1*	x
CCc1ccc2[nH]c(=O)c(CN(Cc3ccco3)S(=O)(=O)c3ccc4c(c3)OCCO4)cc2c1	12.5	-26.0	4.1	-8.5	6.0	-11.0
SMILES	TAAR1 antagonist	OX1R antag-1	OX1R antag-2	CHO parental Ca	TAAR1 agonist	GPR7 antagonist
NC(=O)C1C2C=CC(C2)C1c1ccccc1 (centres undefined)	-6.0	x	x	x	-0.3	x
Cc1cc2cc(C(c3nnnn3Cc3ccccc3)N3CCc4ccccc43)c(=O)[nH]c2cc1C (centres undefined)	0.3	7.5	46.3*	-28.1	5.6	-5.1
O=C(c1ccc(Cn2c(=S)[nH]c3ccccc3c2=O)cc1)N1CCN(c2ccccn2)CC1	57.4*	9.4	11.0	9.4	9.2	-5.5
O=C1NC(=O)/C(=C/c2cccc3ccccc23)S1	0.0	-22.6	29.8*	-3.2	2.1	-9.3
Cc1ccccc1C(=O)Nc1ccc(C(=O)N/N=C/c2ccc(F)cc2)cc1	34.2	-4.2	8.2	11.7	11.9	5.4
Nc1nc2ccccc2n1/N=C/c1cccnc1	-9.9	-12.1	40.0	-3.0	2.0	-14.2
CC(=O)N1CCc2c(sc(NC(=O)c3ccc([N+](=O)[O-])o3)c2C#N)C1	-18.2	x	x	x	15.5	-9.0
Cc1ccc(NC(=S)N2CCN(S(=O)(=O)c3ccccc3)CC2)cc1C	-22.0	x	x	x	1.5	-6.5
CCc1ccc(N/C(SCc2ccccc2C)=C(/C#N)C(=O)NCc2ccco2)cc1	50.6*	-4.1	28.7	7.0	1.1	-16.2
Cc1c(C=O)c(=O)n(-c2ccccc2)n1-c1ccccc1	0.6	-13.9	38.2	3.5	-4.3	20.3*
O=C(CNc1cccc(S(=O)(=O)N2CCCCCC2)c1)Nc1cccc([N+](=O)[O-])c1	56.0*	31.6	6.8	-0.6	8.5	x
COc1ccc(-n2c(SCC(=O)N(C)C3CCS(=O)(=O)C3)nc3ccc(O)cc3c2=O)cc1OC (centres undefined)	-29.6	-2.5	7.8	-4.8	2.4	x
Cc1cc(=O)[nH]c(SCC(=O)C23CC4CC(CC(C4)C2)C3)c1C#N	-8.9	-19.5	39.5*	-8.7	15.7	7.6
Cn1cnnc1SCC(=O)Nc1ncc([N+](=O)[O-])s1	-7.2	-5.3	35.4*	6.4	1.5	x
CN(C(=O)COC(=O)c1cc2ccccc2oc1=O)C1CCCCC1	12.0	-20.3	27.5*	-9.5	1.3	x
CC(=O)c1cccc(NC(=O)C2CCCN(S(=O)(=O)c3cccc4cccnc34)C2)c1 (centres undefined)	51.8*	-11.0	55.0*	-9.8	8.4	-13.4
c1ccc2nc3c(nc2c1)c1ccccc1n3CCN1CCOCC1	24.4	-9.1	49.3*	-17.5	5.4	-15.4
Cc1ccccc1-c1cnc(C(O)c2ccc(Cl)cc2)[nH]1 (centres undefined)	-27.8	x	x	x	3.0	x
Cc1cc(NC(=O)CCSc2nc(-c3ccco3)cc(C(F)(F)F)n2)no1	11.9	-22.8	10.3	-9.2	8.1	-6.4
